# Sampled rows, rich in hits. Any-hit rate of the full collection: about 2%.
# ATG4B inh: ATG4B protease inhibitors, primary screen, biochemical, fluorescence, uHTS; Cysteine protease ATG4B (Homo sapiens), Q9Y4P1; ATG4B cleavage of LC3-PLA2, NBD-HPC fluorescence, 1 h; inhibition, % at 8.33 µM; 340,000 tested, 0.51% active; in the data active = inhibition above about 40%
# HKDC1 inhibitor: HKDC1 hexokinase inhibitors, primary screen, biochemical, fluorescence, uHTS. Q2TB90. recombinant HKDC1, G6PDH/diaphorase resazurin coupled fluorescence. inhibition, % at 20 µM. 340,000 tested, 0.16% active. AID 493160, 2011;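 active = inhibition above about 35% when tested at 20 µM, limit read from the data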;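 note: plate controls were DMSO wells with enzyme for no effect and DMSO wells lacking enzyme for full effect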
#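 System: Recombinant HKDC1 hexokinase | Amount: HKDC1 at 5 µg/mL | Reagent: Glucose with 1 mM ATP | Doses: Single 20 µM dose | Incubation: Reaction time 90 min, room temperature, protected from light | Signal: Coupled resazurin fluorescence, excitation 525 nm, emission 613 nm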
# beta cell repl: inducers of MIN6 beta-cell proliferation, primary screen, ATP luminescence, uHTS; MIN6 cells proliferation, ATPlite luminescence, 48 h; cells starved in 0.2% serum; 100% = growth in 10% serum; proliferation, % at 10 µM; 330,000 tested, 0.29% active; AID 2380, 2010;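 active = compounds whose signal lies at least 3.5 SD above the mean of all wells on their plate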;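 note: 0% = DMSO-treated cells in low-serum medium and 100% = 10% serum control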
# VIM-2 inhibitor: VIM-2 metallo-beta-lactamase inhibitors, primary screen, biochemical, epi-absorbance readout, Pseudomonas aeruginosa enzyme. purified VIM-2, nitrocefin hydrolysis, epi-absorbance fluorescence. inhibition, % at 5.6 µM. 290,000 tested, 0.89% active. AID 1527, 2009;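 active = inhibition above the mean of all tested compounds plus 3 SD, cutoff set per screening run, cut at about 7.5% in these data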;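 note: red hydrolysis product quenches plate fluorescence so inhibitors raise well fluorescence; 0% = enzyme with DMSO and 100% = DMSO without enzyme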
# PvdQ inh: P. aeruginosa PvdQ acylase inhibitors, primary screen, biochemical, fluorescence, plate reader and imaging, single point. PvdQ acylase [Pseudomonas aeruginosa LESB58]. purified PvdQ acylase. inhibition, % at 10 µM. 340,000 tested, 0.063% active. AID 488965, 2010; in the data active = inhibition above about 30%, passing the limit was not always enough;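 note: 0% = vehicle neutral wells and 100% = reference inhibitor wells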
# IMP-1 inhibitor: IMP-1 metallo-beta-lactamase inhibitors, primary screen, biochemical, epi-absorbance readout, Pseudomonas aeruginosa enzyme; metallo-beta-lactamase IMP-1 (Pseudomonas aeruginosa); purified IMP-1, nitrocefin hydrolysis, epi-absorbance fluorescence; inhibition, % at 5.6 µM; 290,000 tested, 0.45% active;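 active = inhibition above the mean plus 3 SD of all compounds in the same screening run, cut at about 4.5% in these data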;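 note: 0% = IMP-1 with DMSO and 100% = DMSO wells lacking enzyme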
#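 System: purified IMP-1 / Input: IMP-1 dispensed at 0.2 nM / Medium: 50 mM HEPES pH 7.1, 50 µM ZnSO4, 0.05% Brij 35 / Timing: 15 min enzyme–compound preincubation, then 25 min nitrocefin reaction, 25 °C / Technique: plate fluorescence quenching by hydrolysis product, ex 480/em 530 nm / Repeats: singlicate testing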
# ATG4B confirm: ATG4B protease inhibitors, retest, confirmation, biochemical, fluorescence, single concentration; shares compounds with ATG4B inh; ATG4B protease fluorescent substrate cleavage assay; inhibition, % at 8.33 µM; 320 tested, 92% active; in the data active = inhibition above about 39%
# PLA2 counter: PLA2 enzyme inhibition, counter-screen for ATG4B inhibitor project, biochemical, single concentration, uHTS hits | shares compounds with ATG4B inh | purified PLA2, NBD-C6-HPC fluorescence, 45 min | inhibition, % at 8.33 µM | 1,600 tested, 66% active; in the data active = inhibition above about 50%
# Target sequence (P04054 whole entry, looked up): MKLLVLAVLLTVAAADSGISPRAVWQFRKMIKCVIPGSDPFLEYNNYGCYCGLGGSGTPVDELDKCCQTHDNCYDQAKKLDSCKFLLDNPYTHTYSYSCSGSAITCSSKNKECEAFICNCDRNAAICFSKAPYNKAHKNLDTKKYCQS
# * marks the source's active call; other numbers are inactive results; x = not tested or not shown.
SMILES,ATG4B inh,HKDC1 inhibitor,beta cell repl,VIM-2 inhibitor,PvdQ inh,IMP-1 inhibitor,PLA2 counter,others
Cc1cc(OC(C)C(=O)NCC(O)c2ccccc2)c2c3c(c(=O)oc2c1)CCC3 (centres undefined),3,6,0,3,6,0,x,
COc1ccc(-n2c(/C=C/c3ccc(O)c(O)c3)nc3ccccc3c2=O)cc1,49*,10,-6,1,-7,-4,52*,
C/C(=N\N1CCCCC1c1cccnc1)c1c(O)n(C2CCCCC2)c(=S)[nH]c1=O (centres undefined),43*,-4,-5,-3,-13,-2,37,
CC/C(=N\N1CCCCCC1)c1c(O)n(-c2ccc(C)cc2)c(=O)[nH]c1=O,-1,-8,-2,-1,-13,-3,x,
CCc1ccc(-c2nn(Cc3ccccc3)cc2C=O)cc1,68*,-6,-3,-3,8,-4,83*,
COC(=O)C1=C(c2ccc(F)cc2OCc2ccccc2)C[C@@H]2CC[C@H]1N2C(=O)NCc1ccccc1Br,64*,1,-7,x,-8,x,79*,
COc1ccc(CCNCc2sccc2C)cc1OC,1,-1,1,2,-4,0,x,
Clc1ccc(C(c2ccc(Cl)cc2)n2cc[n+](CC(OCc3ccc(Cl)cc3Cl)c3ccc(Cl)cc3Cl)c2)cc1 (centres undefined),45*,1,-8,x,-11,x,90*,
COc1cccc(CNCCc2cccc(F)c2)c1OC,-2,0,4,0,5,1,x,
CC1=Nc2ccccc2/C1=C/c1c(O)[nH]c(=O)[nH]c1=O,3,8,-4,-2,-12,-1,x,
N/C(=N/[N+](=O)[O-])N1CCN(C(=O)Oc2ccc([N+](=O)[O-])cc2)CC1,-7,-3,-3,-3,-10,-3,x,
Cc1nc2c(=O)n(C)c(=O)nc-2n(C)n1,82*,18,-4,0,-11,-4,-9,ATG4B confirm=25
NC(N)=N/N=C/c1ccc(N(c2ccccc2)c2ccccc2)cc1,53*,0,-5,-2,-14,-4,66*,
Cc1nc2ccccc2c(=O)n1-c1cccc([N+](=O)[O-])c1,-4,0,4,-1,-17,-4,x,
Oc1c(Br)c(Br)c(Br)c(Br)c1Br,60*,16,-7,x,10,x,62*,
